Test results: article PMC7366207 (Journal of Antimicrobial Chemotherapy, 2020)
Each block holds one molecule with its values, some of them ahead of it.

Tests used:
[1] = type: in vivo, human; settings: oral 30 mg/day, steady state
[2] = type: in vivo, human; settings: LATTE
Method in brief: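 LATTE participants received oral drug 10, 30 or 60 mg once daily with two nucleoside analogues for 24 weeks, then with rilpivirine 25 mg daily to Week 72. Maximum on-treatment change from baseline in serum ALT and total bilirubin, regardless of dose, measured centrally as multiples of ULN. Linear regression on predicted UGT1A1/UGT1A9 activity, with covariates kept if P<0.05.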

[3] = Last oral lead-in cabotegravir trough; type: in vivo, human; settings: for Low-versus-normal fold-change between mean cabotegravir trough concentrations: last oral trough on Day 1 (oral 30 mg); for Mean cabotegravir trough concentration: last oral trough on Day 1
Method in brief: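 Human PK in LATTE-2 (4-weekly arm): daily oral 30 mg plus abacavir/lamivudine for 20 weeks. Day 1 trough taken 20–28 h after the last home oral dose. Plasma drug measured by validated LC-MS (LLOQ 25 ng/mL). Predicted UGT1A1 activity: normal with no *6/*28/*37 (*36 counted as wild type), reduced with one copy, low with two. Fold-change taken as the ratio of mean troughs.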

[4] = tested on: UGT1A1; settings: cited from earlier work
[5] = tested on: UGT1A9; settings: cited from earlier work
[6] = tested on: uridine 5′-diphospho-glucuronosyltransferase (UGT); settings: cited from earlier work
[7] = cited from earlier work
[8] = oral dolutegravir 50 mg/day; same allele and activity definitions; cited from earlier work
[9] = tested on: cytochrome P450 3A4; settings: cited from earlier work
[10] = fast versus normal predicted UGT1A9 activity
[11] = low versus normal predicted UGT1A1 activity
[12] = oral 10, 30 and 60 mg, fast versus normal predicted UGT1A9 activity
[13] = oral 10, 30 and 60 mg, low versus normal predicted UGT1A1 activity

Association of predicted UGT1A9 activity with exposure measures [1]: not significantly associated
Elevation in oral AUCtau associated with low predicted UGT1A1 activity [1]: 41%
Elevation in oral Cmax associated with low predicted UGT1A1 activity [1]: 28%
AUCtau, fold-change in exposure (fast versus normal) [1, 10]: 1.04 fold
Cmax, fold-change in exposure (fast versus normal) [1, 10]: 1.03 fold
Ctau, fold-change in exposure (fast versus normal) [1, 10]: 0.98 fold
AUCtau, fold-change in exposure (low versus normal) [1, 11]: 1.41 fold
Cmax, fold-change in exposure (low versus normal) [1, 11]: 1.28 fold
Ctau, fold-change in exposure (low versus normal) [1, 11]: 1.50 fold
Tbili change from BL, fold-change (fast versus normal) [2, 12]: 0.69 fold
Tbili maximum change from baseline, fold-change (low versus normal) [2, 13]: 2.45 fold
Low-versus-normal fold-change between mean cabotegravir trough concentrations ([3]; 4 weekly group): 1.57 fold
Mean cabotegravir trough concentration ([3]; 4 weekly group, low predicted UGT1A1 activity): 6.11 µg/mL
Mean cabotegravir trough concentration ([3]; 4 weekly group, normal predicted UGT1A1 activity): 3.88 µg/mL
Low-versus-normal fold-change between mean cabotegravir trough concentrations ([3]; 8 weekly arm): 1.19 fold
Mean cabotegravir trough concentration ([3]; 8 weekly arm, low predicted UGT1A1 activity): 5.10 µg/mL
Mean cabotegravir trough concentration ([3]; 8 weekly arm, normal predicted UGT1A1 activity): 4.28 µg/mL
Compound: C[C@H]1CO[C@@H]2Cn3cc(C(=O)NCc4ccc(F)cc4F)c(=O)c(O)c3C(=O)N12 [cabotegravir]
ALT change from BL, fold-change (fast versus normal) [2, 12]: 1.68 fold
ALT maximum change from baseline, fold-change (low versus normal) [2, 13]: 0.68 fold
Association of predicted UGT1A1 activity with maximum change in ALT ([2]; oral any dose): no significant association
Participants with maximum on-treatment ALT elevation ≥3× ULN ([2]; among the 5 participants with Tbili increases of 1.5× ULN or greater): none
Effect on UGT1A1 expression or activity [4]: does not functionally affect UGT1A1 expression or activity
Metabolism by UGT1A1 [4]: primarily metabolized by UGT1A1
Metabolism by UGT1A9 [5]: minor contribution by UGT1A9
Inhibition or induction of UGT [6]: not an inhibitor or inducer
Aqueous solubility [7]: low aqueous solubility

Compound: C[C@@H]1CCO[C@H]2Cn3cc(C(=O)NCc4ccc(F)cc4F)c(=O)c(O)c3C(=O)N12 [dolutegravir]
Increase in AUCtau associated with low UGT1A1 activity [8]: 46%
Increase in Cmax associated with low UGT1A1 activity [8]: 32%
Contribution of cytochrome P450 3A4 to metabolism [9]: ~30%
